Measurements reported in ChEMBL document CHEMBL3272023, “Metabolic formation and synthesis of 1-(3-chlorophenyl)-2(4-hydroxyphenyl)-1-methyl-2(2 pyridine)ethanol. A potential hypocholesteremic agent” (J Med Chem, 1976).

What was measured:
Conditions in all cases: in vivo
[1] = Drug excretion in Sprague-Dawley rat assessed as radioactivity in urine at 1.71 uCi, ip measured on day 1; type: ADME, organism-based
Method in brief: (§1)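 Three male rats (250 ± 10 g), each in its own metabolic cage with diet and water ad libitum, given 40 mg/kg ³H-labelled drug (1.71 µCi) ip as 1 ml aqueous 0.26% Tween 80 suspension. Urine and feces collected at 11 h, then daily for 13 days. Feces air-dried, powdered, oxidized and counted. Tissues assayed after sacrifice on day 14.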

[2] = Drug excretion in Sprague-Dawley rat assessed as radioactivity in urine at 1.71 uCi, ip measured on day 7; type: ADME, organism-based; method in brief: as §1
[3] = Drug excretion in Sprague-Dawley rat assessed as radioactivity in feces at 1.71 uCi, ip measured on day 13; type: ADME, organism-based; method in brief: as §1
[4] = Drug excretion in Sprague-Dawley rat assessed as total radioactivity in feces at 1.71 uCi, ip; type: ADME; method in brief: as §1
[5] = Retardation factor of the compound in Sprague-Dawley rat urine at 15.6 uCi, ip using hexane-chloroform-acetic acid at 6:3:1 ratio TLC system I; type: physicochemical, organism-based
Method in brief: (§2)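 Urine from two rats (250 g) given 300 mg/kg (15.6 µCi) ip was examined by TLC, directly and before/after enzymatic hydrolysis (pH 5.8, 37°, 72 h). Standards were located by fluorescence quenching. Radioactivity was measured by scintillation counting of 0.5-cm silica gel strips scraped from the plates.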

[6] = Drug metabolism in Sprague-Dawley rat urine at 15.6 uCi, ip using hexane-chloroform-acetic acid at 6:3:1 ratio TLC system I; type: ADME, organism-based; method in brief: as §2
[7] = Drug metabolism in Sprague-Dawley rat urine assessed as hydroxylated 2-benzylpyridine at 15.6 uCi, ip by gas chromatography-mass spectrometry; type: ADME, organism-based
Method in brief: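 Two rats (250 g) dosed ip at 300 mg/kg (15.6 µCi). Urine hydrolysed at pH 5.8, 37°, 72 h with Helix pomatia glucuronidase/arylsulfatase or bovine liver β-glucuronidase. Preparative TLC in system II; the radioactive band at Rf 0.6 extracted into Et2O and silylated (bis(trimethylsilyl)acetamide/triethylamine). GLC on 3% SE-30, fractions counted, radioactive peak sent to MS.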

[8] = Drug metabolism in Sprague-Dawley rat urine at 15.6 uCi, ip using benzene-methanol at 8:2 ratio TLC system II; type: ADME, organism-based; method in brief: as §2
[9] = Drug metabolism in Sprague-Dawley rat urine at 15.6 uCi, ip using Et2O TLC system; type: ADME, organism-based; method in brief: as §2
[10] = Drug excretion in Sprague-Dawley rat assessed as radioactivity in feces at 1.71 uCi, ip measured on day 1

- Drug excretion [1]: 5%
- Drug excretion [2]: < 1%
- Drug excretion [3]: < 1%
- Drug excretion [4]: 25%
- Rf [5]: 0.56
- Drug metabolism [6]: metabolite_notdetected
- Drug metabolism [7]: metabolite_detected
- Drug metabolism [8]: metabolite_detected
- Drug metabolism [9]: metabolite_detected
- Drug excretion [10]: 7%
Compound: CC(O)(c1cccc(Cl)c1)C(c1ccccc1)c1ccccn1 (stereo not given)
